Published values pooled from the literature.
Cell line: HL-60
Observed: cell growth or viability

SMILES | assay | setting | IC50 [µM]
CN1CCc2c(c3ccccc3n2Cc2ccc(C(=O)NO)cc2)C1 | CCK-8 | 48 h | 8.87
COc1ccc(Nc2ncnc3c2ncn3Cc2ccc(C(=O)Nc3ccccc3N)cc2)cc1 | MTT | 72 h | 4.12
O=C(CSc1nc2ccccc2s1)N/N=C/c1ccc(OCC(=O)Nc2cccc([N+](=O)[O-])c2)cc1 | MTS | 72 h | > 100
Nc1ccccc1NC(=O)c1ccc(Cn2cnc3c(Nc4ccc(Br)cc4F)ncnc32)cc1 | MTT | 72 h | 0.99
FC(F)(F)c1ccc(-c2cc(CNc3cccc4cccnc34)on2)cc1 | MTS | 72 h | > 100
O=C(NO)c1ccc(Cn2cnc3c(Nc4ccc(F)c(Cl)c4)ncnc32)cc1 | MTT | 72 h | 2.55
N#Cc1ccc(-c2cc(COc3cc(C(F)(F)F)nc4ccccc34)on2)cc1 | MTS | 72 h | 62.2
O=C(CSc1nc2ccccc2s1)N/N=C/c1ccc(OCC(=O)Nc2cccc(Cl)c2)cc1 | MTS | 72 h | > 100
O=C(NO)c1ccc(Cn2cnc3c(Nc4ccc(Cl)cc4)ncnc32)cc1 | MTT | 72 h | 0.62
O=C(CSc1nc2ccccc2s1)N/N=C/c1ccc(OCC(=O)Nc2ccc([N+](=O)[O-])cc2)cc1 | MTS | 72 h | 16.1
C=C1C[C@@]23CC[C@H]4[C@@](C)(CCC[C@@]4(C)C(=O)O)[C@@H]2CC[C@@H]1C3 | XTT | 75 h | 155
c1ccc(-c2cc(CNc3cccc4cccnc34)on2)cc1 | MTS | 72 h | 79.6
